Measured values from ChEMBL document CHEMBL1152900, “Synthesis and evaluation of the antioxidant and anti-inflammatory activity of novel coumarin-3-aminoamides and their alpha-lipoic acid adducts” (Eur J Med Chem, 2009).
Activity calls are given as the source filed them. No cut-off for these calls is given here.

What was measured:
[1] = Antioxidant activity against hydroxyl radical assessed as inhibition of formaldehyde production at 0.1 mM after 30 mins relative to DMSO; type: functional; parameters: scale not given: the % may be the effect or the level left
Procedure, shortened: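 Hydroxyl radicals were generated with Fe3+, DMSO 33 mM and ascorbic acid 10 mM in 50 mM phosphate buffer, pH 7.4, with test compound at 0.1 mM final. Mixtures were incubated 30 min at 37 °C, stopped with CCl3COOH (17% w/v), and formaldehyde was read spectrophotometrically at 412. At least triplicate.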

[2] = Acute toxicity in rat assessed as survival up to 0.5 mmol/kg after 24 hrs; type: organism-based; settings: in vivo, read-out: Activity
Procedure, shortened: (§1)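 Rats were split into 5 groups of 6–8 animals each and injected with graded doses of 0.1–0.5 mmol/kg body weight. Animals were then scored for survival and examined macroscopically and at autopsy.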

Rattus norvegicus [3] = assay: Acute toxicity in rat assessed as mortality up to 0.5 mmol/kg after 24 hrs by macroscopic analysis; type: organism-based; settings: in vivo; procedure, shortened: as §1
Rattus norvegicus [4] = assay: Acute toxicity in rat assessed as mortality up to 0.5 mmol/kg after 24 hrs by autopsy; type: organism-based; settings: in vivo; procedure, shortened: as §1
Glycine max = assay: Inhibition of soybean lipoxygenase assessed as conversion of sodium linoleate to 13-hydroperoxylinoleic acid at 0.1 mM
Procedure, shortened: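 Soybean lipoxygenase (enzyme solution 1/9 × 10^-4 w/v in saline) was incubated at room temperature with sodium linoleate 0.1 mM and test compounds in ethanol. Conversion to 13-hydroperoxylinoleic acid was followed at 234 nm and compared with a standard inhibitor. At least triplicate.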

Rattus norvegicus [5] = assay: In vivo antiinflammatory activity in Fisher 344 rat assessed as inhibition of carrageenan-induced paw edema at 0.01 mmol/kg, ip administered simultaneously with carrageenan measured after 3.5 hrs; type: functional; settings: Fisher 344, ip
Procedure, shortened: (§2)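 Rats of both sexes (pregnant females excluded), bred in-house and fasted during the experiment; 6–15 per group, run twice. Test agents were suspended in water with a few drops of Tween 80 and given ip at the time of carrageenin injection. Rats were killed 3.5 h later. Injected minus uninjected paw weight gave % edema inhibition versus water-treated controls.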

[6] = Antioxidant activity assessed as reduction of DPPH activity at 0.1 mM after 20 mins; type: functional; parameters: scale not given: the % may be the effect or the level left
Procedure, shortened: (§3)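 DPPH at 0.05 mM final in absolute ethanol was mixed with test compounds in ethanol at 0.1 or 0.5 mM final, with ethanol as the control. After 20 and 60 min at room temperature, absorbance was read at 517 nm. At least triplicate.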

[7] = Antioxidant activity assessed as reduction of DPPH activity at 0.1 mM after 60 mins; type: functional; parameters: scale not given: the % may be the effect or the level left; procedure, shortened: as §3
[8] = Antioxidant activity assessed as reduction of DPPH activity at 0.5 mM after 20 mins; type: functional; parameters: scale not given: the % may be the effect or the level left; procedure, shortened: as §3
[9] = Antioxidant activity assessed as reduction of DPPH activity at 0.5 mM after 60 mins; type: functional; parameters: scale not given: the % may be the effect or the level left; procedure, shortened: as §3
Rattus norvegicus [10] = assay: Antiinflammatory activity in Fisher 344 rat assessed as inhibition of carrageenan-induced paw edema at 0.01 mmol/kg, ip administered simultaneously with carrageenan measured after 3.5 hrs; type: functional; settings: Fisher 344, ip; procedure, shortened: as §2
Rattus norvegicus [11] = assay: Antiinflammatory activity in Fisher 344 rat assessed as inhibition of carrageenan-induced paw edema at 0.001 mmol/kg, ip administered simultaneously with carrageenan measured after 3.5 hrs; type: functional; settings: Fisher 344, ip

CCOC(=O)c1c(O)oc2ccccc2c1=O
Activity [1]: 91% | survival at 24 h [2]: 80% | Activity (Rattus norvegicus [3]): Non-toxic | Activity (Rattus norvegicus [4]): Non-toxic | inhibition (Glycine max): 93% | inhibition in vivo at 10 µmol/kg (Rattus norvegicus [5]): 63% | Activity [6]: 15% | Activity [7]: 27% | Activity [8]: 20% | Activity [9]: 13%

NCCNC(=O)c1c(O)c2ccccc2oc1=O
Activity [1]: 91% | survival at 24 h [2]: 80% | Activity (Rattus norvegicus [3]): Non-toxic | Activity (Rattus norvegicus [4]): Non-toxic | inhibition (Glycine max): 100% | inhibition in vivo at 10 µmol/kg (Rattus norvegicus [5]): 59% | Activity [6]: 42% | Activity [7]: 25% | Activity [8]: inactive | Activity [9]: inactive

COc1ccc2c(c1)c(CC(=O)O)c(C)n2C(=O)c1ccc(Cl)cc1 [INDOMETHACIN]
inhibition in vivo at 10 µmol/kg (Rattus norvegicus [5]): 47%

Cc1ccc2oc(=O)c(C(=O)NCCCCCCCCNC(=O)CCCCC3CCSS3)c(O)c2c1 (stereo not given)
Activity [1]: 100% | survival at 24 h [2]: 80% | Activity (Rattus norvegicus [3]): Non-toxic | Activity (Rattus norvegicus [4]): Non-toxic | inhibition (Glycine max): 8.3% | inhibition in vivo at 10 µmol/kg (Rattus norvegicus [10]): 73% | inhibition in vivo at 1 µmol/kg (Rattus norvegicus [11]): 60% | Activity [6]: 69% | Activity [7]: 65% | Activity [8]: 89% | Activity [9]: 87%

Cc1ccc2oc(=O)c(C(=O)NCCN)c(O)c2c1
Activity [1]: 100% | survival at 24 h [2]: 80% | Activity (Rattus norvegicus [3]): Non-toxic | Activity (Rattus norvegicus [4]): Non-toxic | inhibition (Glycine max): 14% | inhibition in vivo at 10 µmol/kg (Rattus norvegicus [5]): 59% | Activity [6]: 48% | Activity [7]: 59% | Activity [8]: 70% | Activity [9]: 65%

Cc1c(C)c2c(c(C)c1O)CCC(C)(C(=O)O)O2 (stereo not given)
Activity [1]: 88.2%

O=C(O)CCCCC1CCSS1 (stereo not drawn) [LIPOIC ACID, ALPHA]
Activity [1]: 38.6% | inhibition (Glycine max): 29.1% | inhibition in vivo at 10 µmol/kg (Rattus norvegicus [5]): 29.6% | Activity [6]: 20% | Activity [7]: 27% | Activity [8]: 5% | Activity [9]: 7%

CCOC(=O)c1c(O)c2cc(C)ccc2oc1=O
Activity [1]: 81% | survival at 24 h [2]: 80% | Activity (Rattus norvegicus [3]): Non-toxic | Activity (Rattus norvegicus [4]): Non-toxic | inhibition (Glycine max): 93% | inhibition in vivo at 10 µmol/kg (Rattus norvegicus [5]): 41% | Activity [6]: 18% | Activity [7]: 8% | Activity [8]: 20% | Activity [9]: 33%

O=C(CCCCC1CCSS1)NCCCCCCCCNC(=O)c1c(O)c2ccccc2oc1=O (stereo not given)
Activity [1]: inactive | survival at 24 h [2]: 80% | Activity (Rattus norvegicus [3]): Non-toxic | Activity (Rattus norvegicus [4]): Non-toxic | inhibition (Glycine max): 33% | inhibition in vivo at 10 µmol/kg (Rattus norvegicus [5]): 43% | Activity [6]: 21% | Activity [7]: 21% | Activity [8]: 32% | Activity [9]: 25%

Cc1ccc2oc(=O)c(C(=O)Nc3ccccc3N)c(O)c2c1
Activity [1]: 100% | survival at 24 h [2]: 80% | Activity (Rattus norvegicus [3]): Non-toxic | Activity (Rattus norvegicus [4]): Non-toxic | inhibition (Glycine max): 22% | inhibition in vivo at 10 µmol/kg (Rattus norvegicus [5]): 60% | Activity [6]: 74% | Activity [7]: 65% | Activity [8]: 70% | Activity [9]: 78%

CC(Cc1ccc(O)c(O)c1)C(C)Cc1ccc(O)c(O)c1 (stereo not given)
inhibition (Glycine max): 84% | Activity [7]: 83% | Activity [8]: 97% | Activity [9]: 98%

NCCCCCCCCNC(=O)c1c(O)c2ccccc2oc1=O
Activity [1]: inactive | survival at 24 h [2]: 80% | Activity (Rattus norvegicus [3]): Non-toxic | Activity (Rattus norvegicus [4]): Non-toxic | inhibition (Glycine max): inactive | inhibition in vivo at 10 µmol/kg (Rattus norvegicus [5]): 48% | Activity [6]: 17% | Activity [7]: 8% | Activity [8]: 9% | Activity [9]: 19%

Nc1ccccc1NC(=O)c1c(O)c2ccccc2oc1=O
Activity [1]: inactive | survival at 24 h [2]: 80% | Activity (Rattus norvegicus [3]): Non-toxic | Activity (Rattus norvegicus [4]): Non-toxic | inhibition (Glycine max): 23% | inhibition in vivo at 10 µmol/kg (Rattus norvegicus [5]): 57% | Activity [6]: 90% | Activity [7]: 93% | Activity [8]: 85% | Activity [9]: 83%

Cc1ccc2oc(=O)c(C(=O)NCCCCCCCCN)c(O)c2c1
Activity [1]: 100% | survival at 24 h [2]: 80% | Activity (Rattus norvegicus [3]): Non-toxic | Activity (Rattus norvegicus [4]): Non-toxic | inhibition (Glycine max): 30% | inhibition in vivo at 10 µmol/kg (Rattus norvegicus [5]): 59% | Activity [6]: 58% | Activity [7]: 68% | Activity [8]: 72% | Activity [9]: 78%

O=C(CCCCC1CCSS1)NCCCCCCNC(=O)c1c(O)c2ccccc2oc1=O (stereo not given)
Activity [1]: 96% | survival at 24 h [2]: 80% | Activity (Rattus norvegicus [3]): Non-toxic | Activity (Rattus norvegicus [4]): Non-toxic | inhibition (Glycine max): 18% | inhibition in vivo at 10 µmol/kg (Rattus norvegicus [10]): 72% | inhibition in vivo at 1 µmol/kg (Rattus norvegicus [11]): 61% | Activity [6]: 15% | Activity [7]: 18% | Activity [8]: 23% | Activity [9]: 12%

NCCCCCCNC(=O)c1c(O)oc2ccccc2c1=O
Activity [1]: 100% | survival at 24 h [2]: 80% | Activity (Rattus norvegicus [3]): Non-toxic | Activity (Rattus norvegicus [4]): Non-toxic | inhibition (Glycine max): 52% | inhibition in vivo at 10 µmol/kg (Rattus norvegicus [5]): 49% | Activity [6]: 3% | Activity [7]: 3% | Activity [8]: 5% | Activity [9]: 5%
